Data on 3 compounds can be found in ChEMBL document CHEMBL1143304, “Isolation, structure and biological activity of phomafungin, a cyclic lipodepsipeptide from a widespread tropical Phoma sp” (Bioorg Med Chem, 2009).

The structures appear in SMILES notation. ≈ marks a conversion by molar mass, not a printed value. Calls of active or inactive are those of the source. No cut-off for these calls is given here. Where a SMILES comes first, the peptide text is derived from it. [ ]: non-standard residue; d: D form. The star is where a group is joined. X1 = CCCCCCCCCCCCC(C)C(O)CC(=O)*; hSer = N[C@@H](CCO)C(=O)O

Data set [1] in a line: Clearance in Candida albicans MY1055 infected iv dosed DBA/2 mouse. The note with it: in vivo. It is filed as ADME, organism-based.
The test system of data set [2] is Candida albicans. In words: Antimicrobial activity against Candida albicans MY1055 after 24 hrs by broth macrodilution method. Particulars: for MIC: read-out: MIC100. It counts as functional. Summed up:
(§1)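 Broth MIC: inoculum 10^5 CFU/ml, incubated at 37 °C with 2-fold serial dilutions of compound in growth medium. MIC was the lowest concentration preventing visible growth.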

Data set [3] has as its system Mus musculus. In words: Toxicity in Candida albicans MY1055 infected DBA/2 mouse assessed as mouse mortality at 12.5 mg/kg, ip administered twice daily for 2 days. It counts as organism-based. Also noted: dose 12.5 mg/kg, route intraperitoneal. Particulars: in vivo, 48 h. Summed up:
(§2)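 DBA/2 mice, five per group, were infected i.v. via lateral tail vein with 2.51 × 10^4 CFU/mouse. Sodium salt in water was given IP twice daily at 50, 25, 12.5, 5 or 2.5 mg/kg. Kidneys were homogenized in saline, serially diluted and plated on SDA (35 °C, 30–48 h). CFU/g were compared with sham-treated mice by paired two-tailed t-test.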

For data set [4], the system named is Aspergillus fumigatus. In words: Antimicrobial activity against Aspergillus fumigatus MF5668 in presence of 50% human serum after 48 hrs by broth macrodilution method. It is filed as functional. Particulars: for MIC: read-out: MIC100.
Data set [5] relates to Candida albicans. In words: Antimicrobial activity against Candida albicans MY1055 infected DBA/2 mouse at <5 mg/kg, ip administered twice daily for 2 days. It counts as functional, organism-based. The procedure, abridged: as §2
Another data set relates to Pichia kudriavzevii. In words: Antimicrobial activity against Candida krusei ATCC 6258 […] by broth macrodilution method. The note with it: for MIC: read-out: MIC100. It counts as functional.
The next data set has as its system Nakaseomyces glabratus. In words: Antimicrobial activity against Candida glabrata MY1381 […] by broth macrodilution method. The note with it: for MIC: read-out: MIC100. It is filed as functional.
Data set [6] can be described thus: Toxicity against human HCT116 cells. It counts as cell-based, HCT-116.
Data set [7] in a line: Toxicity against human GTL16 cells. It counts as cell-based, GTL 16.
For data set [8], the system named is Candida albicans. In words: Antimicrobial activity against Candida albicans MY1055 after 24 hrs in presence of 50% mouse serum by broth macrodilution method. Particulars: MY1055, 24 h; for MIC: read-out: MIC100. It counts as functional.
The subject of data set [9] is Mus musculus. In words: Toxicity in Candida albicans MY1055 infected DBA/2 mouse assessed as mouse mortality at 50 mg/kg, ip administered twice daily for 2 days. The note with it: in vivo, 48 h. It is filed as organism-based. Further details: dose 50 mg/kg, route intraperitoneal. Summed up:
as §2

In a further data set the test system is Clavispora lusitaniae. In words: Antimicrobial activity against Candida lusitaniae MY1396 after 24 hrs by broth macrodilution method. It is filed as functional. Particulars: for MIC: read-out: MIC100. The procedure, abridged: as §1
The test system of data set [10] is Candida albicans. In words: Antimicrobial activity against Candida albicans MY1055 infected DBA/2 mouse at <5 mg/kg, […] administered twice daily for 2 days. It counts as functional, organism-based.
The test system of data set [11] is Mus musculus. In words: Toxicity in Candida albicans MY1055 infected DBA/2 mouse assessed as mouse mortality at <5 mg/kg, ip administered twice daily for 2 days. Particulars: in vivo, 48 h. It is filed as organism-based. Summed up:
as §2

The next data set concerns Candida tropicalis. In words: Antimicrobial activity against Candida tropicalis MY1012 after 24 hrs by broth macrodilution method. It counts as functional. The note with it: for MIC: read-out: MIC100. The procedure, abridged:
as §1

In data set [12] the test system is Trichophyton mentagrophytes. In words: Antimicrobial activity against Trichophyton mentagrophytes MF7004 after 96 hrs by broth macrodilution method. It counts as functional. The note with it: for MIC: read-out: MIC100.
A further data set has as its system Staphylococcus aureus. In words: Antimicrobial activity against Staphylococcus aureus MB2865 […] by broth macrodilution method. It counts as functional. Particulars: read-out: MIC100.
Data set [13] is described as follows: Toxicity against human HEL cells. It is filed as cell-based.
Data set [14] in a line: Toxicity against human PC3 cells. It is filed as cell-based, PC-3.
Data set [15] relates to Mus musculus. In words: Toxicity in Candida albicans MY1055 infected DBA/2 mouse assessed as mouse mortality at 25 mg/kg, ip administered twice daily for 2 days. It is filed as organism-based. Also noted: dose 25 mg/kg, route intraperitoneal. Particulars: in vivo, 48 h. The procedure, abridged: as §2
The subject of data set [16] is Mus musculus. In words: Dose normalized AUC in Candida albicans MY1055 infected iv dosed DBA/2 mouse. It is filed as ADME, organism-based. Particulars: in vivo.
Data set [17] in a line: Half life in Candida albicans MY1055 infected iv dosed DBA/2 mouse. It counts as ADME, organism-based. Particulars: in vivo.
Data set [18] deals with Aspergillus fumigatus. In words: Antimicrobial activity against Aspergillus fumigatus MF5668 after 48 hrs by broth macrodilution method. It counts as functional. The note with it: for MIC: read-out: MIC100. The procedure, abridged: as §1
The subject of another data set is Candida parapsilosis. In words: Antimicrobial activity against Candida parapsilosis ATCC 22019 […] by broth macrodilution method. It counts as functional. Particulars: Lodderomyces parapsilosis, read-out: MIC100.
The test system of data set [19] is Candida albicans. In words: Antimicrobial activity against Candida albicans MY1055 infected DBA/2 mouse administered twice daily for 2 days. It counts as functional, organism-based. Summed up:
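DBA/2 mice (5 per group) were infected i.v. via lateral tail vein with 2.51 × 10^4 CFU per mouse. The sodium salt in water was given IP twice daily at 50, 25, 12.5, 5 or 2.5 mg/kg. Mortality and health were followed for 4 days. Kidney homogenates were plated on SDA (35 °C, 30–48 h). CFU/g kidney was compared with sham-treated controls by paired two-tailed t-test.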

Data set [20] concerns Candida albicans. In words: Antimicrobial activity against Candida albicans MY1055 at 32 ug/mL after 24 hrs by broth macrodilution method. It is filed as functional, organism-based.

`CCCCCCCCCCCCC(C)C1CC(=O)N[C@@H](C)C(=O)NC(CCO)C(=O)N[C@@H](CCC(=O)O)C(=O)NCC(=O)N[C@@H](CO)C(=O)N[C@H](CC(N)=O)C(=O)N[C@H]([C@H](C)O)C(=O)NC(CCO)C(=O)O1` (some centres undefined) [PHOMAFUNGIN] yielded a clearance in [1] of 6.15 mL/min/kg. Further, the MIC was 4 µg/mL (≈ 3.88 µM) with Candida albicans [2]; greater than 32 µg/mL with Aspergillus fumigatus [4]; 4 µg/mL (≈ 3.88 µM) with Pichia kudriavzevii; 8 µg/mL (≈ 7.77 µM) in the data set on Nakaseomyces glabratus; greater than 32 µg/mL with Candida albicans [8]; 4 µg/mL (≈ 3.88 µM) in the data set with Clavispora lusitaniae. The MIC is greater than 32 µg/mL with Candida tropicalis; 2 µg/mL (≈ 1.94 µM) in data set [12]; greater than 32 µg/mL in the data set on Staphylococcus aureus; 4 µg/mL (≈ 3.88 µM) in the data set on Aspergillus fumigatus [18]; 4 µg/mL (≈ 3.88 µM) in the data set with Candida parapsilosis. Moreover, the Activity result in the data set with Mus musculus [3] is “Toxic”; in the data set on Mus musculus [9], “Toxic”; in the data set with Mus musculus [11], “Non-toxic”; with Mus musculus [15] it was “Toxic”. Besides, the outcome with Candida albicans [5] and in the data set on Candida albicans [10] was inactive. For the same compound, the MIC80 in the data set on Nakaseomyces glabratus stood at 4 µg/mL (≈ 3.88 µM); in [12], 1 µg/mL (≈ 0.971 µM). Besides, the IC50 in [6] turned out to be 20 µM; in data set [7] it was 26 µM; in [13], 15.5 µM; in data set [14], 19 µM. This compound registered an AUC with Mus musculus [16] of 2.64 µM. The compound also gave a half-life in data set [17] of 1.8 h.
Consider `CC[C@H](C)C[C@H](C)CCCCCCCCC(=O)N[C@H]1C[C@@H](O)[C@@H](NCCN)NC(=O)[C@@H]2[C@@H](O)CCN2C(=O)[C@H]([C@H](O)CCN)NC(=O)[C@H]([C@H](O)[C@@H](O)c2ccc(O)cc2)NC(=O)[C@@H]2C[C@@H](O)CN2C(=O)[C@H]([C@@H](C)O)NC1=O` [CASPOFUNGIN], for which the MIC80 in the data set with Candida albicans [2] is less than 0.03 µg/mL; with Aspergillus fumigatus [4] it was 0.06 µg/mL; against Pichia kudriavzevii it was 0.25 µg/mL (≈ 0.229 µM); against Nakaseomyces glabratus, less than 0.03 µg/mL; in the data set on Candida albicans [8], 0.125 µg/mL; against Clavispora lusitaniae it was less than 0.03 µg/mL. In addition, the MIC80 is less than 0.03 µg/mL with Candida tropicalis, 0.03 µg/mL (≈ 0.0274 µM) in data set [12] and less than 0.03 µg/mL against Aspergillus fumigatus [18]. The MIC with Candida albicans [2] is 0.125 µg/mL (≈ 0.114 µM); in the data set with Aspergillus fumigatus [4], greater than 32 µg/mL; in the data set on Pichia kudriavzevii, 1 µg/mL (≈ 0.915 µM); in the data set with Nakaseomyces glabratus, 0.125 µg/mL (≈ 0.114 µM); in the data set on Candida albicans [8], 0.25 µg/mL; in the data set with Clavispora lusitaniae, 0.125 µg/mL (≈ 0.114 µM). Further, the MIC in the data set on Candida tropicalis was 0.125 µg/mL (≈ 0.114 µM); in data set [12], 32 µg/mL (≈ 29.3 µM); with Staphylococcus aureus, 32 µg/mL (≈ 29.3 µM); in the data set with Aspergillus fumigatus [18] it was greater than 32 µg/mL; in the data set with Candida parapsilosis, 0.5 µg/mL (≈ 0.457 µM).
Regarding `CCCCCCCCCCCCC(C)C(O)CC(=O)N[C@@H](C)C(=O)N[C@@H](CCO)C(=O)N[C@@H](CCC(=O)O)C(=O)NCC(=O)N[C@@H](CO)C(=O)N[C@@H](CC(N)=O)C(=O)N[C@H](C(=O)N[C@@H](CCO)C(=O)O)[C@@H](C)O` (some centres undefined) (X1-A[hSer]EGSNT[hSer]-OH), the Activity result in the data set with Mus musculus [3] is on record as “Non-toxic”. For the same compound, the result with Candida albicans [19] and with Candida albicans [20] was inactive.

As usually defined, the clearance is the rate of elimination divided by the concentration. A high value points to efficient removal. As usually defined, the MIC80 is the lowest concentration that inhibits either 80% of growth or 80% of the strains tested, depending on the study. One may read the IC50 as the concentration that inhibits the measured activity by half. Higher therefore signals lower potency. As usually defined, the half-life is the time in which the quantity being followed falls by half. A higher half-life goes with slow loss.
